Results of several laboratories.
Protocols differ between the studies behind these lines. pIC50: −log10 of the molar value.
Target: Acetylcholinesterase (ACHE, Homo sapiens, UniProt P22303)
Read-out: enzyme activity
Mode: inhibitor

O=c1cc(CSc2ccc(N=Cc3ccc(O)cc3)cc2)occ1O
pIC50 (Ellman): 5.30

CC(C)c1cc2c(c(O)c1O)[C@@]13CCCC(C)(C)[C@@H]1C[C@@H]2OC3=O
pIC50: 9.09

CC[C@H](C)[C@@H](NC(=O)COc1c(NC(C)=O)cc(-c2nc3ccccc3s2)cc1OC)C(=O)O
pIC50 (Ellman): < 3.58

O=c1cc(CSc2ccc(N=Cc3cccc(Br)c3)cc2)occ1O
pIC50 (Ellman): 5.25

CC[C@@H](C)[C@H](NC(=O)CN1C(=O)COc2c(OC)cc(-c3nc4ccccc4s3)cc21)C(=O)O
pIC50 (Ellman): < 3.58

CCOc1ccc(NC(=O)CSc2nnc(COc3ccc4ccccc4c3)n2-c2ccccc2)cc1
pIC50 (Ellman): 6.09

COc1cc(-c2nc3ccccc3s2)cc2c1OCC(=O)N2CC(=O)N[C@@H](C)C(=O)O
pIC50 (Ellman): < 3.54

Cc1ccc(NC(=O)CSc2nnc(COc3ccc4ccccc4c3)n2-c2ccccc2)cc1C
pIC50 (Ellman): 6.11

COc1cc(-c2nc3ccccc3s2)cc2c1OCC(=O)N2CC(=O)N[C@H](C(=O)O)C(C)C
pIC50 (Ellman): < 3.56

CCOc1cccc(NC(=O)CSc2nnc(COc3ccc4ccccc4c3)n2-c2ccccc2)c1
pIC50 (Ellman): 5.94

O=c1cc(CSc2ccc(N=Cc3ccc([N+](=O)[O-])cc3)cc2)occ1O
pIC50 (Ellman): 5.08

CC(C)c1cc2c(c(O)c1O)[C@@]13CCCC(C)(C)[C@@H]1[C@@H](O)[C@@H]2OC3=O
pIC50: 9.01

Cc1ccc(NC(=O)CSc2nnc(COc3ccc4ccccc4c3)n2-c2ccccc2)c(C)c1
pIC50 (Ellman): 6.16

COc1cc(-c2nc3ccccc3s2)cc(NC(C)=O)c1OCC(=O)N[C@@H](C)C(=O)O
pIC50 (Ellman): < 3.54

O=c1cc(CSc2ccc(N=Cc3cccc(O)c3)cc2)occ1O
pIC50 (Ellman): 5.44
